In this data set the test system is MS2 coat protein. Description: apparent Kd, MS2 coat protein; higher = weaker binding; RNA-MaP array; FMN 200 µM where present. The procedure, abridged: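 Stalled E. coli RNA polymerase produced the designs on Illumina sequencing-chip clusters. SNAP-549-labelled MS2 coat protein was added from 0.7 or 1.5 nM, doubling to 3 µM, without and then with constant ligand, in 100 mM Tris-HCl pH 7.5, 80 mM KCl, 4 mM MgCl2, BSA, DTT, yeast tRNA and Tween-20. The apparent Kd is the median of filtered per-cluster fits of green signal normalised to red-channel RNA signal and control-cluster median Fmax.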

Where [1] appears, read: designed as: OFF switch for flavin mononucleotide, no ligand.
[2] abbreviates: ligand present: flavin mononucleotide, designed as: OFF switch for flavin mononucleotide.
The mark [3] stands for this setting: designed as: ON switch for flavin mononucleotide, no ligand.
[4] abbreviates: ligand present: flavin mononucleotide, designed as: ON switch for flavin mononucleotide.

The results in this text go back to the EternaBench riboswitch data.

Regarding “CUCGAGUUAGGAUAUCGAACGUAACAAGCGGAAACUCCCGCCGAGAAGGAACAUGAGGAUCACCCAUGUGAAAC”, the “apparent Kd” value runs as follows: under setting [1], 14.9 nM; under setting [2], 18.3 nM.

As for “UUGGUUGUCGUAGGAUAUGUAGGAUAUUCCUACAUGAGGAUCACCCAUGUUCGCAUGGAAGAAGGACAGAAGGACGAUGACCAC”, the “apparent Kd” value reads like this: under setting [3], 850 nM; under setting [4], 9.19 nM.

Consider “UUAUUUAUGCAAGGAUAUCAAUUAUAUACACGUCCUACAUGAGGAUCACCCAUGUUUAGUUUUUUUGAGAAGGUGCAUUGUCGG”, for which the “apparent Kd” value was determined as 52.1 nM under setting [3] and 44.5 nM under setting [4].

In the case of “AGUCCUGACGUCAGGAUAUCCGGCCAAUAGGCCAAGGAGAAGGGACAUGAGGAUCACCCAUGUGCUUGGGUCCG”, the “apparent Kd” value is, setting by setting: under setting [1], 23.2 nM; under setting [2], 40.2 nM.

For the sequence “AGUACCAUGUAGAAGGGAUAUCUGAUUCAGAUAUCAGGAUAUACAUGAGGAUCACCCAUGUAAAUGUACUCCAGGAAACUGGAA”, the “apparent Kd” value under setting [1] was found to be 18 nM and the “apparent Kd” value under setting [2] worked out at 48 nM.

Turning to “UGGUACAUGGGAGGAUAUGGGUUGAUAACAUGAGGAUCACCCAUGUUAAAUAUGCCUAAUGGCAACUAGAAGGCCCAUGUACCU”, the “apparent Kd” value reads like this: under setting [3], 377 nM; under setting [4], 40.8 nM.

Regarding “AAGGAACGAGGAUAUGCAGGUUGAGCUCGAGUUCGACCGGAACAUGAGGAUCACCCAUGUAGAAGGUGUAUCCC”, the “apparent Kd” value under setting [1] turned out to be 24.1 nM and the “apparent Kd” value under setting [2] is 24.4 nM.

Take “AAUAACAGAGGAUAUACUAUUUUAUGUGUUUGUUAUUUUAAACAUGAGGAUCACCCAUGUAGAAGGCUGAUUGA”: the “apparent Kd” value reads like this: under setting [1], 46.7 nM; under setting [2], 46.6 nM.

As to “GAUAGAGAGCAGGAUAUCUUGGGUAAGUAUCGUAGAGAAGGGCUCACAUGAGGAUCACCCAUGUGGUCCUAGAU”, the “apparent Kd” value runs as follows: under setting [1], 12.7 nM; under setting [2], 29.5 nM.

On to “UGGCUACAUGAGGAUCACCCAUGUCAGGAUAUGCCGUUGGAUUGACUUCGUCGUUCGGGUAGAAGGGACUGCGU”, for which the “apparent Kd” value is, setting by setting: under setting [1], 43.3 nM; under setting [2], 54.9 nM.

As for “GGUUGUCAUAGUCAUCCUUUCCGUACAUGAGGAUCACCCAUGUAGGAUAUGCUGCUCUCGGUGUGGCAGAAGGGCGUGUGUCUU”, the “apparent Kd” value by setting is: under setting [1], 17.8 nM; under setting [2], 18.9 nM.

Turning to “GGCAGCGGACAAGGAUAUAAGACGCAGACCAAAUUAGAAGGUGUCAUCUGGCAAUGCGAAAGCAGACAUGAGGAUCACCCAUGU”, the “apparent Kd” value is 68.8 nM under setting [3] and 61.7 nM under setting [4].

Take “CGCAAUGAUGGUAGUAAUAGAGCAUAGGAUAUGCUUGUACAUGAGGAUCACCCAUGUUAUAUUUUGCAGAAGGGUGUAAUUGCG”: the “apparent Kd” value under setting [3] was determined as 309 nM and the “apparent Kd” value under setting [4] was 159 nM.

As to “GUUUUUUUUAGUUCAUACUAUAUGAUAGAAGGUGAAAUAUAGACAUGAGGAUCACCCAUGUAAUUCAAGGAUAUGUAGUUACUC”, the “apparent Kd” value is, setting by setting: under setting [3], 35.1 nM; under setting [4], 24.3 nM.

Take “GCGUAACAUGAGGAUCACCCAUGUGCCCGAGAAUUCGGGCCGAGAAGGGUGACCGGUCGUAUGGCACAGGAUAUCGACGUUGUG”: the “apparent Kd” value amounted to 30.6 nM under setting [3] and 13.4 nM under setting [4].

With “CCGCAAAAGCAGGAUAUCGUAUCGGAUACGAUACGAGAAGGGCUAACAUGAGGAUCACCCAUGUGUCCUAGCGG”, the “apparent Kd” value is, setting by setting: under setting [1], 16.9 nM; under setting [2], 25.6 nM.

As for “AGAAAACAUGAGGAUCACCCAUGUAGAAAUAUGGGAGGAUAUACAAAGACGAAAGUCAGAGUAGAAGGCCUAAAAA”, the “apparent Kd” value was 65.2 nM under setting [3] and 17.6 nM under setting [4].

Regarding “GGAGAUACAUGAGGAUCACCCAUGUAGGAUAUCGGGCCCAUAUAUGGCGAAAGCCAUAUAUGGGCCGAGAAGGGCGUACACACC”, the “apparent Kd” value by setting is: under setting [1], 7.63 nM; under setting [2], 7.45 nM.

“AUUUAUGGCCAGAAGGACAUGAGGAUCACCCAUGUAGGAUAUGGACGAUUUUGCUCGACGGUUUGUUAAGGAAGCACCGGUGGU”: the “apparent Kd” value came out at 12.4 nM under setting [3] and 6.52 nM under setting [4].

Turning to “CGCUAAUAAAUAGUAAUAAUUGUACAGGAUAUGUUACAUGAGGAUCACCCAUGUAUUGGGUUUAAACAGAAGGGUAUAUUAGCG”, the “apparent Kd” value runs as follows: under setting [1], 261 nM; under setting [2], 126 nM.

With “AUUAAUUUGUAGAAGGACGACUAUUAAUAUUUCGUAGGAUAUACUAUUUACAUGAGGAUCACCCAUGUUUAAAUGGAACAAUGU”, the “apparent Kd” value by setting is: under setting [1], 8.1 nM; under setting [2], 11.8 nM.

Consider “GCGGGCAGCACAGGAUAUGUGACGUACAUGAGGAUCACCCAUGUGCGAAUGGCAGAAGGGUGAGGCCUCGGUGACCGAUUUCCG”, for which the “apparent Kd” value by setting is: under setting [3], 16 nM; under setting [4], 5.59 nM.

As to “GGUCCUUCUGUUAGGAUAUGCUUUGGGCUUCCGCAGUAGAAGGAACAUGAGGAUCACCCAUGUCCGAUGCCGUC”, the “apparent Kd” value was 86 nM under setting [1] and 88.1 nM under setting [2].

On to “CGUCGGUGGCAGAAGGGACAGAGAUCCUCGCUGCCGGAUCGUCUUGCACAUGAGGAUCACCCAUGUCAGGAUAUGCCCAAGCGG”, for which the “apparent Kd” value is 5.35 nM under setting [1] and 5.15 nM under setting [2].

Consider “AUAAAACAAAACCACACAUGAGGAUCACCCAUGUCAAGAUUACAGGAUAUCCGGCAGAGAUGCAAGGAGAAGGGUGAUCCCAAA”, for which the “apparent Kd” value runs as follows: under setting [3], 17.3 nM; under setting [4], 56.9 nM.

On to “UUGGACGUCGUAGGAUAUGUAGGAUAUUCCUACAUGAGGAUCACCCAUGUUGACAUGGAAGAGGGACAGAAGGACGAUGUCCAU”, for which the “apparent Kd” value under setting [3] came out at 606 nM and the “apparent Kd” value under setting [4] amounted to 30.5 nM.

On to “GUGGUCAGACAUGAGGAUCACCCAUGUGGAAUAAAUAAGGAGAAGGAUAUGGAAUAUAGGAUAUACCAGAAGGUUUGGUUGGUG”, for which the “apparent Kd” value under setting [3] is 112 nM and the “apparent Kd” value under setting [4] was 116 nM.

For “GGAUAGUGUCGUUAUCCGUAGCGAACAUGAGGAUCACCCAUGUAGGAUAUGUUAUUAAACUAAUAACAGAAGGACGUUGGUCUC”, the “apparent Kd” value under setting [1] is 66.2 nM and the “apparent Kd” value under setting [2] is 434 nM.

Consider “GCAGGUUAAGUCAGGAUAUACCUAUGGAUACAUAGGUAGAAGGGACAUGAGGAUCACCCAUGUGCCUCGCCUGC”, for which the “apparent Kd” value came to 17.7 nM under setting [1] and 69.3 nM under setting [2].

As for “AGUAAGAUGCAGAAGGUGUCAGCGAGAGCUGUACAUGAGGAUCACCCAUGUUGUCGGUGACGACACAAGGAUAUGCAUCUUACA”, the “apparent Kd” value is, setting by setting: under setting [3], 24.7 nM; under setting [4], 6.28 nM.

For “GGUGCUCAAAGAGUACCAAUACGAACAUGAGGAUCACCCAUGUAGGAUAUGCUACUCAAAGAGUAGCAGAAGGACAUGUGCCUA”, the “apparent Kd” value under setting [1] amounted to 16.4 nM and the “apparent Kd” value under setting [2] came to 116 nM.

With “AGCUGUGGCCGAGGAUAUCUAUCCAAUAUAACCGAAAUAUAAUCGGACAUGAGGAUCACCCAUGUAGAGAAGGCGGUCUCAGCA”, the “apparent Kd” value by setting is: under setting [1], 19.8 nM; under setting [2], 25.5 nM.

In the case of “ACAAGAUCAGGAUAUACAUGAGGAUCACCCAUGUAUUUCAAAAAGGGACUUUCUUUAUGUAGAAGGGAUCUUGU”, the “apparent Kd” value is 50.8 nM under setting [1] and 67.2 nM under setting [2].

For the sequence “CCUAAACAUGAGGAUCACCCAUGUGAGGAUAUGAUGCAGCAGUGGUCUACGCUGUGCAUCAGAAGGUACAUGGU”, the “apparent Kd” value is, setting by setting: under setting [1], 80.8 nM; under setting [2], 120 nM.

With “AACAGGCGUGCCCUGAGUCCACAUGAGGAUCACCCAUGUGAGAGAAGGACCCUCGAGAGAGUUGGGUAGGAUAUCUCCGAUGGG”, the “apparent Kd” value worked out at 24 nM under setting [1] and 57.5 nM under setting [2].

For the sequence “GCGCGGUAAGGAUAUCUGCACGGAAACAUGAGGAUCACCCAUGUUCAGAUGAUUCUUAUAAGAGAAGGUACUGACA”, the “apparent Kd” value under setting [1] turned out to be 17.4 nM and the “apparent Kd” value under setting [2] was determined as 19.1 nM.

By apparent Kd is commonly meant the concentration giving half-maximal binding under the conditions of the assay.
